The source made the active and inactive calls. The calls are words filed in the database; no cut-off is given here.
How the values were obtained:
[1] = Cytotoxicity against human JeKo1 cells after 72 hrs by XTT assay; format: functional, cell-based; conditions: JeKo-1, 72 h
Method in brief: (§1)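 Cells grown at 37 °C, 5% CO2; HFF in DMEM with 10% FBS, PrEC in prostate epithelial growth medium. Adherent lines seeded overnight, suspension lines same day; compounds diluted from DMSO stocks into media at various final concentrations, 72 h exposure. XTT reagent added 4 h, absorbance 490 nm (reference 690 nm). Growth as % of vehicle; IC50 from sigmoidal dose-response fit; mean ± SEM, three independent experiments.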

PC-3 = experiment: Cytotoxicity against human PC3 cells after 72 hrs by XTT assay; format: functional, cell-based; conditions: PC-3, 72 h; method in brief: as §1
WiDr = experiment: Cytotoxicity against human WiDr cells after 72 hrs by XTT assay; format: functional, cell-based; method in brief: as §1
[2] = Chemical stability in phosphate buffer assessed as half life at pH 7.4 at 37 degC; format: physicochemical
JVM-2 = experiment: Cytotoxicity against human JVM2 cells after 72 hrs by XTT assay; format: functional, cell-based; conditions: JVM-2, 72 h; method in brief: as §1
JeKo-1 = experiment: Anticancer activity against human JeKo1 cells transplanted in Es-1/SCID mouse assessed as decrease in tumor volume at 50 to 100 mg/kg, iv measured after 25 days; format: functional, organism-based
HeLa [3] = experiment: Inhibition of spliceosome splicing activity in human HeLa cells assessed as mRNA products at 0.5 to 10 uM by autoradiography; format: cell-based
HeLa [4] = experiment: Anticancer activity in human HeLa cells assessed as aggregation of SC35 and SF3b protein SAP155 at 10 uM after 4 hrs by immunofluorescence analysis; format: functional, cell-based
Method in brief: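 HeLa cells on glass coverslips exposed 4 h to 10 μM compound in DMSO (DMSO-only control), fixed in cold methanol at −20 °C for 10 min. Stained with anti-SC35 or anti-SAP155 primary (1/100, 1 h, 37 °C), then Alexa Fluor 488 anti-mouse secondary (1/200). Splicing-factor distribution imaged by fluorescence microscopy at 60X.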

Structure (SMILES) | IC50 [1] [nM] | IC50 (PC-3) [nM] | IC50 (WiDr) [nM] | half-life [2] [h] | IC50 (JVM-2) [nM] | Activity (JeKo-1) | Activity (HeLa [3]) | Activity (HeLa [4])
CC(/C=C/[C@@H]1C[C@]2(CO2)CC(C)(C)O1)=C\C[C@H]1CC[C@@H](NC(=O)/C=C\[C@H](C)OC(=O)c2ccccc2)CC1 | 410 | 4900 | 410 |  |  |  |  | 
CC(/C=C/[C@@H]1C[C@]2(CO2)CC(C)(C)O1)=C\C[C@H]1CC[C@@H](NC(=O)/C=C\[C@H](C)OC(=O)c2cccnc2)CC1 | 170 | 8100 | 170 |  |  |  |  | 
CC(=O)O[C@@H](C)/C=C\C(=O)N[C@@H]1C[C@H](C)[C@H](C/C=C(C)/C=C/[C@H]2O[C@](C)(O)C[C@@]3(CO3)[C@@H]2O)O[C@@H]1C |  |  |  | 4 |  |  |  | 
CC(/C=C/[C@@H]1C[C@]2(CO2)CC(C)(C)O1)=C\C[C@H]1CC[C@@H](NC(=O)/C=C\[C@H](C)OC(=O)c2ccco2)CC1 | 140 | 3500 | 140 |  |  |  |  | 
COc1cccc(N2CCN(C(=O)O[C@@H](C)/C=C\C(=O)N[C@H]3CC[C@@H](C/C=C(C)/C=C/[C@@H]4C[C@]5(CO5)CC(C)(C)O4)CC3)CC2)c1 | > 500 | > 2500 | > 1250 |  | > 500 |  |  | 
CC(/C=C/[C@@H]1C[C@]2(CO2)CC(C)(C)O1)=C\C[C@H]1CC[C@@H](NC(=O)/C=C\[C@H](C)OC(=O)C2CCN(c3ccnc(C(F)(F)F)n3)CC2)CC1 | > 1000 | > 10000 | > 1000 |  |  |  |  | 
CC(/C=C/[C@@H]1C[C@]2(CO2)CC(C)(C)O1)=C\C[C@H]1CC[C@@H](NC(=O)/C=C\[C@H](C)OC(=O)C2CCN(C)CC2)CC1 | > 1000 | 10000 |  |  |  |  |  | 
CC(/C=C/[C@@H]1C[C@]2(CO2)CC(C)(C)O1)=C\C[C@H]1CC[C@@H](NC(=O)/C=C\[C@H](C)O)CC1 | 1600 | 10000 | 10000 |  | 1500 |  |  | 
CC(/C=C/[C@@H]1C[C@]2(CO2)CC(C)(C)O1)=C\C[C@H]1CC[C@@H](NC(=O)/C=C\[C@H](C)OC(=O)c2cccn2C)CC1 | 390 | 4300 | 390 |  |  |  |  | 
CC(/C=C/[C@@H]1C[C@]2(CO2)CC(C)(C)O1)=C\C[C@H]1OC[C@@H](NC(=O)/C=C\[C@H](C)OC(=O)C(C)C)CO1 | 150 |  |  |  |  | Active | Active | Active
CC(/C=C/[C@@H]1C[C@]2(CO2)CC(C)(C)O1)=C\C[C@H]1CC[C@@H](NC(=O)/C=C\[C@H](C)OC(=O)N2CCN(C)CC2)CC1 | > 500 | > 2500 | > 1250 |  | > 500 |  |  | 
CC(/C=C/[C@@H]1C[C@]2(CO2)CC(C)(C)O1)=C\C[C@H]1CC[C@@H](NC(=O)/C=C\[C@H](C)OC(=O)N2CCN(CCO)CC2)CC1 | > 500 | > 2500 | > 1250 |  | > 500 |  |  | 
CC(=O)O[C@@H](C)/C=C\C(=O)N[C@H]1CC[C@@H](C/C=C(C)/C=C/[C@@H]2C[C@]3(CO3)CC(C)(C)O2)CC1 | 100 |  |  |  |  |  |  | 
CC(/C=C/[C@@H]1C[C@](O)(CCl)CC(C)(C)O1)=C\C[C@H]1CC[C@@H](NC(=O)/C=C\[C@H](C)OC(=O)N2CCN(C3CCCCCC3)CC2)CC1 |  | > 5000 | > 1250 |  | > 10000 |  |  | 
CC(/C=C/[C@@H]1C[C@]2(CO2)CC(C)(C)O1)=C\C[C@H]1CC[C@@H](NC(=O)/C=C\[C@H](C)OC(=O)C2CCOCC2)CC1 | 450 | 2000 |  |  |  |  |  | 
CC(/C=C/[C@@H]1C[C@]2(CO2)CC(C)(C)O1)=C\C[C@H]1CC[C@@H](NC(=O)/C=C\[C@H](C)OC(=O)N2CCN(C3CCCCCC3)CC2)CC1 |  | > 5000 |  |  | > 1000 |  |  | 
